{"source": "paper PMC5815365", "about": "(Molecular pharmaceutics, 2016)", "key": {"LTED cells": {"test_system": "LTED cells", "test": "Cell viability / growth inhibition by cell number count", "format": "cell-based, human", "outline": "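LTED cells (MCF-7-derived, phenol red-free medium, charcoal-dextran stripped FBS) seeded at 60,000/well in 6-well plates and grown 2 days at 37 °C. They were then exposed to test compound for 2–5 days with 0.1% final ethanol or DMSO vehicle. Cells were saline-rinsed, nuclei released with HEPES–MgCl2 and ZAP (ethylhexadecyldimethylammonium bromide/acetic acid) and Coulter-counted. Three independent repeats, normalized to 100% viability; dose–response curves gave IC50.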"}, "[1]": {"test": "Cell viability / growth inhibition in benign breast epithelial cells", "format": "cell-based", "settings": "human, MCF-10A cells (benign breast epithelial cells)"}, "MCF-7 xenografts [2]": {"test_system": "MCF-7 xenografts", "test": "In vivo NIRF imaging of tumor uptake in nude mice bearing MCF-7 xenografts", "settings": "for retention of fluorescence in tumors: two days after injection", "outline": "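Nude mice with estradiol-supported MCF-7 mammary fat-pad xenografts (about 150 mm3) received 17 nmol dye i.p. (n = 3). They were imaged under 2% isoflurane at serial time points up to 8 days on IVIS (Ex 740/Em 820 nm, auto exposure, F-stop 2). Tumor ROI radiance (p/s/cm2/sr) was background-subtracted using another body region and normalized to tumor volume.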"}, "[3]": {"test": "Partition coefficient in n-octanol and water, measured by NIR fluorescence", "format": "physicochemical", "settings": "octanol–water partitioning measured with NIRF", "outline": "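Compound (5 nmol) was shaken 10 min in 0.6 mL n-octanol plus 0.6 mL water (final 4.15 μM, within the linear fluorescence range), then centrifuged at 10,000 rpm for 5 min. Triplicate 100 μL aliquots of each layer were imaged on IVIS (Ex/Em 745/820 nm) as ROI average radiance. log P = log(octanol/water intensity), corrected by a per-probe solvent factor; mean and SD reported.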"}, "MCF-7 xenografts [4]": {"test_system": "MCF-7 xenografts", "test": "Ex vivo dye biodistribution analysis by NIRF of harvested tumors and organs", "format": "in vivo, mice", "settings": "day 2 of injection", "outline": "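Ovariectomized female athymic mice carried mammary fat-pad MCF-7 xenografts (5 million cells in Matrigel, estradiol:cholesterol 1:3 implants), grown to about 150 mm3. A separate cohort received 17 nmol dye i.p. After IVIS imaging, mice were killed by ketamine/xylazine overdose at each time point. Tumor, muscle, liver, lung, heart, kidneys and skin were rinsed, dried and IVIS-imaged; organ ROIs were normalized to tumor volume.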"}}, "note": "Values joined by “and” are separate entries in the source; they are usually repeats but may differ in a detail not shown here. Equal values may be shown once. Where a name gives a salt, the structure may show the parent alone. Read-outs that look alike come from different tables or passages of the source."}
{"compound": "CC(C)=CCC/C(C)=C/CC/C(C)=C/CSc1ccccc1C(=O)O", "note": "[FTS, S-trans-trans-farnesylthiosalicylic acid]", "values": [{"measurement": "IC50", "setting": "LTED cells; Homo sapiens, read-out: IC50 (cell growth inhibition), LTED cells", "value": "~51.3", "unit": "µM"}, {"measurement": "IC50", "setting": "LTED cells; read-out: IC50 (cell growth inhibition), LTED cells", "value": "~51.8 µM and < 50 µM"}, {"measurement": "inhibition of cells", "setting": "LTED cells; up to 75 μM", "value": "70–75%"}, {"measurement": "viability at 2 days, 50 µM", "setting": "[1]", "value": "~100", "unit": "%"}]}
{"compound": "CC1(C)C(/C=C/C2=C(Cl)C(=C\\C=C3/N(CCCS(=O)(=O)[O-])c4ccccc4C3(C)C)/CCC2)=[N+](CCCS(=O)(=O)[O-])c2ccccc21.[Na+]", "note": "[Compound 6, 3H-indolium, 2-[2-[2-chloro-3-[[1,3-dihydro-3,3-dimethyl-1-(3-sulfopropyl)-2H-indol-2-ylidene]ethylidene]-1-cyclohexen-1-yl]ethenyl]-3,3-dimethyl-1-(3-sulfopropyl)-, inner salt, sodium salt]", "values": [{"measurement": "retention of fluorescence in tumors", "setting": "MCF-7 xenografts [2]; 17 nmol/mouse", "value": "retained in the tumors"}, {"measurement": "log P", "setting": "[3]", "value": "−1.13"}, {"measurement": "fluorescence intensity in tumor tissue compared to muscle", "setting": "MCF-7 xenografts [4]", "value": 6.3, "unit": "fold"}]}
{"compound": "CC1(C)C(=CC=C2CCCC(C=CC3=[N+](CCCCS(=O)(=O)[O-])c4ccccc4C3(C)C)=C2Cl)N(CCCCCC(=O)O)c2ccccc21", "note": "[Compound 5, 3H-Indolium, 2-[2-[3-[2-[1-(5-Carboxypentyl)-1,3-dihydro-3,3-dimethyl-2H-indol-2-ylidene]ethylidene]-2-chloro-1-cyclohexen-1-yl]ethenyl]-3,3-dimethyl-1-(4-sulfobutyl) Inner Salt]", "values": [{"measurement": "time of peak uptake (NIRF)", "setting": "MCF-7 xenografts [2]; 17 nmol/mouse", "value": "about 30 h"}, {"measurement": "fluorescence intensity disappeared", "setting": "MCF-7 xenografts [2]; 8 days after injection", "value": 80, "unit": "%"}, {"measurement": "retention of fluorescence in tumors", "setting": "MCF-7 xenografts [2]; 17 nmol/mouse", "value": "retained in the tumors"}, {"measurement": "log P", "setting": "[3]", "value": 0.49}, {"measurement": "fluorescence intensity in tumor tissue compared to muscle", "setting": "MCF-7 xenografts [4]", "value": 8.6, "unit": "fold"}]}
{"compound": "CC1(C)C(/C=C/C2=C(Cl)C(=C/C=C3\\N(CCCCCC(=O)O)c4ccccc4C3(C)C)/CCC2)=[N+](CCCCCC(=O)O)c2ccccc21", "note": "[Compound 7]", "values": [{"measurement": "retention of fluorescence in tumors", "setting": "MCF-7 xenografts [2]; 17 nmol/mouse", "value": "retained in the tumors"}, {"measurement": "log P", "setting": "[3]", "value": 1.35}, {"measurement": "fluorescence intensity in tumor tissue compared to muscle", "setting": "MCF-7 xenografts [4]", "value": 4.5, "unit": "fold"}]}
